The term IC50 denotes the midpoint of a concentration-inhibition curve.

This is an account of results in ChEMBL document CHEMBL1135714, “New neplanocin analogues. 12. Alternative synthesis and antimalarial effect of (6'R)-6'-C-methylneplanocin A, a potent AdoHcy hydrolase inhibitor” (J Med Chem, 2002).

The test system of assay [1] is Plasmodium berghei. Nature of the assay: Parasitaemia (%) in tail blood smears from Plasmodium berghei infected ICR mice (Mus musculus) at 0.1-mg/kg/day for 4 days. Format: functional. An outline of the steps:
(§1)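 P. berghei NK 65-infected ICR mice, five per group. Compounds in DMSO were given intraperitoneally once daily for four consecutive days from day 0, at 0.1–20 mg/kg/day. Five infected DMSO-dosed mice served as controls. On day 4, Giemsa-stained tail-blood thin films were read by microscopy, with 1 × 10⁴ erythrocytes counted per film, to give % parasitemia.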

The subject of assay [2] is Plasmodium berghei. Nature of the assay: Parasitaemia (%) in tail blood smears of Plasmodium berghei infected ICR mice (Mus musculus) at 1.0 mg/kg/day after 4 days. Format: functional. An outline of the steps:
as §1

In another assay the test system is Plasmodium falciparum. The assay can be described thus: In vitro antimalarial activity against Plasmodium falciparum.
Assay [3] concerns Plasmodium berghei. Nature of the assay: Parasitaemia (%) in tail blood smears of Plasmodium berghei infected ICR mice (Mus musculus) at 2 mg/kg/day after 4 days. Format: functional. In short, it runs like this:
as §1

For assay [4], the system named is Plasmodium berghei. Nature of the assay: Parasitaemia (%) in tail blood smears of Plasmodium berghei infected ICR mice (Mus musculus) at 5 mg/kg/day after 4 days. Type of assay: functional. An outline of the steps:
as §1

Assay [5] can be described thus: The compound was tested for survival of the ICR mice (infected with Plasmodium berghei) as a symptom indicative of toxicity on day 4, at different doses 20 mg/kg/day. Type of assay: functional, Mus musculus. An outline of the steps:
(§2)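 P. berghei (NK 65 strain)-infected ICR mice, groups of five; compound in DMSO given intraperitoneally once daily for four consecutive days starting day 0; five infected DMSO-dosed mice as controls; survival counted on day 4 as toxicity indicator; Giemsa-stained tail blood smears, 1 × 10⁴ erythrocytes per film, for parasitemia.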

A short description of assay [6]: The compound was tested for survival of the ICR mice (infected with Plasmodium berghei) as a symptom indicative of toxicity on day 4, at a dose of 1.0 mg/kg/day. Type of assay: functional, Mus musculus. In short, it runs like this: as §2
Assay [7] has as its system Plasmodium berghei. Nature of the assay: Parasitaemia (%) in tail blood smears from Plasmodium berghei infected ICR mice (Mus musculus) after 4 days. Format: functional. An outline of the steps: as §1
Assay [8] in a line: The compound was tested for survival of the ICR mice (infected with Plasmodium berghei) as a symptom indicative of toxicity on day 4, at a dose of 2 mg/kg/day. Format: functional, Mus musculus. An outline of the steps: as §2
Assay [9] can be described thus: The compound was tested for survival of the ICR mice (infected with Plasmodium berghei) as a symptom indicative of toxicity on day 4, at a dose of 0.1 mg/kg/day. Type of assay: functional, Mus musculus. In short, it runs like this:
as §2

A short description of assay [10]: The compound was tested for the dose required to cause 50% suppression of Plasmodium berghei growth in mice. Format: functional, Mus musculus. In short, it runs like this: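 Four-day suppressive test in ICR mice infected with P. berghei NK 65, five per group. DMSO solutions were injected intraperitoneally daily on days 0–3 at 0.1–20 mg/kg/day, against infected DMSO-dosed controls. Day-4 parasitemia came from Giemsa-stained tail-blood smears, 1 × 10⁴ erythrocytes per film. EC50 is the dose giving 50% suppression of parasite growth.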

Assay [11] in a line: The compound was tested for survival of the ICR mice (infected with Plasmodium berghei) as a symptom indicative of toxicity on day 4, at a dose of 10 mg/kg/day. Type of assay: functional, Mus musculus. An outline of the steps: as §2
Assay [12] deals with Plasmodium berghei. Nature of the assay: Percent parasitaemia in tail blood smears from Plasmodium berghei infected ICR mice (Mus musculus) at 0.5-mg/kg/day after 4 days. Type of assay: functional. An outline of the steps:
as §1

In assay [13] the test system is KATO III stomach cancer cell line. Nature of the assay: The compound was tested for cytotoxicity against the growth of human gastric carcinoma cell line ( KATO III ). Type of assay: functional, cell-based.
The nature of assay [14]: The compound was tested for survival of the ICR mice (infected with Plasmodium berghei) as a symptom indicative of toxicity on day 4, at a dose of 5 mg/kg/day. Type of assay: functional, Mus musculus. An outline of the steps: as §2
A short description of assay [15]: The compound was tested for survival of the ICR mice (infected with Plasmodium berghei) as a symptom indicative of toxicity on day 4, at a dose of 0.5 mg/kg/day. Type of assay: functional, Mus musculus. An outline of the steps: as §2
The test system of assay [16] is Plasmodium berghei. The assay can be described thus: Parasitaemia (%) in tail blood smears from Plasmodium berghei infected ICR mice (Mus musculus) at 0.5-mg/kg/day for 4 days. Type of assay: functional. In short, it runs like this: as §1
Assay [17] is described as follows: The compound was tested for survival of the ICR mice (infected with Plasmodium berghei) as a symptom indicative of toxicity on day 4, at a dose of 20 mg/kg/day. Format: functional, Mus musculus. An outline of the steps:
as §2

In assay [18] the test system is Plasmodium berghei. The assay can be described thus: Parasitaemia (%) in tail blood smears of Plasmodium berghei infected ICR mice (Mus musculus) at 10 mg/kg/day after 4 days. Format: functional. An outline of the steps: as §1
The subject of another assay is Vero. The assay can be described thus: The compound was tested for cytotoxicity against monkey kidney cell line ( Vero ). To be noted: Chlorocebus sabaeus. Type of assay: functional, cell-based.
The subject of assay [19] is Plasmodium berghei. Nature of the assay: Parasitaemia (%) in tail blood smears from Plasmodium berghei infected ICR mice (Mus musculus) at 0.1 mg/kg/day for 4 days. Type of assay: functional. In short, it runs like this:
as §1

Assay [20] deals with Plasmodium berghei. The assay can be described thus: Parasitaemia (%) in tail blood smears of Plasmodium berghei infected ICR mice (Mus musculus) at 20 mg/kg/day after 4 days. Type of assay: functional. An outline of the steps: as §1
The subject of assay [21] is Plasmodium berghei. Nature of the assay: Parasitaemia (%) in tail blood smears of Plasmodium berghei infected ICR mice (Mus musculus) at 0.5 mg/kg/day after 4 days. Type of assay: functional. In short, it runs like this: as §1

Regarding `Nc1ncnc2c1ncn2[C@@H]1C=C(CO)[C@@H](O)[C@H]1O` [NEOPLANOCIN A], the Parasitemia in the assay with Plasmodium berghei [1] is recorded as 20%; with Plasmodium berghei [2] it was 21%; with Plasmodium berghei [3] it was 21%; with Plasmodium berghei [4], 12%; in the assay with Plasmodium berghei [7], 21%; in the assay on Plasmodium berghei [12] it was 21%. Moreover, the IC50 is 0.2 µM with Plasmodium falciparum and 0.22 µM in [13]. Further, the Survival in assay [5] stood at 0; in assay [6], 5; in assay [8] it was 5; in assay [9], 5; in assay [11], 0; in assay [14] it was 5. For the same molecule, the Survival in [15] was 5. The molecule further yielded an EC50 in [10] of over 5 mg/kg/day.

Consider `C[C@@H](O)C1=C[C@@H](n2cnc3c(N)ncnc32)[C@H](O)[C@@H]1O`, for which the Parasitemia in the assay with Plasmodium berghei [1] is 21%; in the assay on Plasmodium berghei [2], 10%; with Plasmodium berghei [16] it was 21%; with Plasmodium berghei [3], 5%; with Plasmodium berghei [4] it was 2%; in the assay with Plasmodium berghei [18], 2%. Further, the Parasitemia in the assay on Plasmodium berghei [7] was found to be 21%. Moreover, the IC50 in the assay on Plasmodium falciparum is 0.1 µM; with Vero, over 1800 µM; in assay [13] it was 1.1 µM. Also, the Survival is on record as 2 in [17]; 5 in assay [6]; 5 in [8]; 5 in assay [9]; 5 in [11]; 5 in assay [14]. In assay [15], this molecule registered a Survival of 5. This molecule came in with an EC50 in assay [10] of 1 mg/kg/day.

Consider `CCN(CC)CCCC(C)Nc1ccnc2cc(Cl)ccc12` (stereo not given) [CHLOROQUINE], for which the Parasitemia in the assay on Plasmodium berghei [19] is listed as 21%; in the assay on Plasmodium berghei [2], 18%; in the assay with Plasmodium berghei [20], 1%; in the assay with Plasmodium berghei [3], 7%; in the assay with Plasmodium berghei [4], 3%; with Plasmodium berghei [18] it was 2%. Moreover, the Parasitemia with Plasmodium berghei [7] came out at 21%; with Plasmodium berghei [21], 20%. Moreover, the Survival in assay [17], in assay [6], in assay [8], in assay [9], in assay [11] and in assay [14] was 5 each time. Besides, in assay [15], the Survival is on record as 5. Besides, in assay [10], the EC50 was determined as 1.8 mg/kg/day.
